The RNAGym collection of RNA variant scans (doi:10.1126/science.aae0568)
Fewer inactive variants are shown than the library holds.

B1: tRNA (parent)
chain: GUUCCGUUGGCGUAAUGGUAACGCGUCUCCCUCCUAAGGAGAAGACUGCGGGUUCGAGUCCCGUACGGAACG

Variants of: B1
Assay: yeast fitness relative to wild type (ratio to wild type); higher = fitter; tRNA-Arg(CCU), competitive growth, 37 C, YPD
Summary of the method: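 Variants of the tRNA-Arg(CCU) gene were chemically synthesised with a 3% per-site mutation rate across 69 sites and placed at the native genomic locus in Saccharomyces cerevisiae. Six parallel replicates of the pooled strains were competed in YPD at 37°C for 24 hours, and gene amplicons from the start and end populations were read by 100-nucleotide paired-end sequencing. Darwinian fitness relative to wild type was derived from changes in genotype frequencies. Genotypes required ≥ 100 starting reads, and estimates < 0.5 were set to 0.5.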

Variant	yeast fitness
G17A C49U	0.892
G17A C49G	0.761
U19A A21C G25C G68C	0.752
U19A C49U	1.03
U19A C49A	0.642
U19A C22G C24U C33G	0.674
U19C A37U C62A U64C	0.725
G17C G50C	0.536
G18C C24U C30G	≤ 0.5
U19C C29A G39C A57G C61U C66U	≤ 0.5
U19A U54A	0.706
U19A G56A	1
G18A C24G C66U	≤ 0.5
U19A A57G	0.931
G17A C33U A36U C46A	0.822
G18A A21U A37U A42U C46A G58C U64A	≤ 0.5
G18C C29U C30U C49U G67A	≤ 0.5
G18A C30U A45C G52C	≤ 0.5
G18A C30G C34G	≤ 0.5
U19A A20U U53C	≤ 0.5
G18C G50A C62A	≤ 0.5
G17C A20U U54A C61U	0.546
U19C C49G	1.14
G18C A42U U54A G58C	0.574

Variant	yeast fitness
G18C G52C C60U	0.591
G17C G25A C49A A69U	≤ 0.5
G17A G25A C31G G68A	≤ 0.5
G17C A37U A69C	≤ 0.5
G18C G44A	0.604
G18C G25C U47C	≤ 0.5
G18C A42U G48C G68C A69U	≤ 0.5
G18C C60U	≤ 0.5
G18C C60A	≤ 0.5
G18A A21U U32A C62G A65G	≤ 0.5
G17A U26C C61U G67A	≤ 0.5
U19A C46U G67A	0.957
U19C C27A C30G A45C	≤ 0.5
G17A U32A U54C	≤ 0.5
G17C C29U A37C A69U	≤ 0.5
U19A C30A	0.812
G18A C24A C62U	0.536
U19C A40G G48A	0.718
G18A C24G G56A C66U	≤ 0.5
G17A C60U	0.594
U19C C33G A57G C61G	≤ 0.5
U19A A45U C46U	1.07
G18U A21U G52A	≤ 0.5
G18A C22G C24G	≤ 0.5

Variant	yeast fitness
U19C A20C C31G A70C	≤ 0.5
G18A U47C A57U	≤ 0.5
G17C C22G C24A C62A C66U	≤ 0.5
G17C U26C C46U A65C	≤ 0.5
G18C A65G	0.62
G17C C46G G68A	≤ 0.5
G18A G23A C33A U64C	0.789
G18A U19C C27G C61A U64G	≤ 0.5
G18C A57U G67C	≤ 0.5
G18A U32C A70G	0.599
G18C C22G G38A	≤ 0.5
G18C C29U C34U	≤ 0.5
G17U A37U	≤ 0.5
G18A A65C	0.759
U19C A20C C24A G56A	≤ 0.5
G18C C31G G44C	0.658
G18C A42U G48C U64C	≤ 0.5
G18C C34U A69C	≤ 0.5
U19A C22U A40U G51C	≤ 0.5
G18C A20C C22U C31U C61U	≤ 0.5
U19A C46U G48A U53C	0.784
U19C C66U	0.855
G18A C29U U35A A70U	≤ 0.5
G18A U19A C27U G67A	≤ 0.5

Variant	yeast fitness
G18A A40G C62A A65U C66U	≤ 0.5
G18A U47C	0.728
G18A G25C C49U	0.74
G17C C24U C46G C62G	0.572
U19C A69C	0.991
U19C A69G	0.788
G18A A37U U47A C62U	≤ 0.5
G17C A20C	0.54
U19C C24G A37U U54G U64A	≤ 0.5
G17C C29U	0.545
U19C C31U C33G G41A C49G U54C U59C G63A	≤ 0.5
G17A G18A C61A	≤ 0.5
U19A C27A C46A G67A	≤ 0.5
G18C G23A G25C A37G A43C U54C C55G G68A	≤ 0.5
U19A C29U G67C A69G	≤ 0.5
G17C C29U A37C A65C	0.555
G18A C31A G44A	0.534
U19C G25A	0.969
G18A C27U G39A C60A	≤ 0.5
G18A A40G A70C	≤ 0.5
G18C C24G A45G C55G	0.693
G17C C22G C55G C60A	≤ 0.5
U19C G25A G44C U47A	≤ 0.5
U19A A43U A45C G67C	≤ 0.5

Variant	yeast fitness
G18C U26A A45G C66G	≤ 0.5
U19C A70C	1.03
U19C A70U	0.953
G18A C30U C60G	≤ 0.5
U19A U32C C49A	≤ 0.5
G17A C34U U47A G68C	≤ 0.5
U19C A57G	0.945
U19C A57C	0.594
G18A C31A C60A	≤ 0.5
U19A C24A C30G C34U G52C	≤ 0.5
G18A C22U C30U C33U A45C	≤ 0.5
G18A C55A C62G	≤ 0.5
U19C A42U C46U C55G	≤ 0.5
U19C A37G G58C C61U U64C	≤ 0.5
G18C C62G G67U	≤ 0.5
U19C A20U C29U G41C	≤ 0.5
G17A C31U U35C A57G	0.527
G18C C30G U32C A69U	≤ 0.5
U19C G50A	0.833
U19C G23A G38A	0.634
G17C U19A C49G A69G	≤ 0.5
G17C A40G A42C A45U U54C	≤ 0.5
G17C U53A C60A G67A	≤ 0.5
G18C C24A A36U	≤ 0.5

Variant	yeast fitness
G17C U54A G56C	≤ 0.5
U19C A42G C46A C55G	≤ 0.5
G18A G23C C30G A36U	≤ 0.5
U19A G39A G44A	0.873
G17C U28A C34G G38A G51A	0.512
G18C U47C	0.658
G17A C31G	0.85
G17C C24A A45C G52A	≤ 0.5
G17C A20U C66A	≤ 0.5
G18A A37C C55U A57G	≤ 0.5
U19C A20C A70U	0.65
U19A A21G	0.987
G18C C30U U32A C34G A45C U47G A57G	0.688
G18U C34U	≤ 0.5
U19C G50A C55A C66A	0.516
G17C C27U A65C	0.54
G17A G18C G39C A65U	≤ 0.5
G18C G44A G63C A65C	≤ 0.5
U19A C22G C24U C33G A36G	0.581
U19C C27G C46U	0.673
G17A C34G	0.569
G17C C46U G68A	≤ 0.5
G17C U35A C61U	≤ 0.5
U19A U47A G52C	≤ 0.5

Variant	yeast fitness
G17A C61G	0.573
G17U C30A A43U C66U	≤ 0.5
G17C C62G	0.57
G18A C27U C46A	0.528
G17A G63C	0.579
G17A G63A	0.744
G18C G67A A69C	≤ 0.5
U19A A45G G68C	≤ 0.5
G18A A21C C33G A37U U64G	≤ 0.5
G18A C34G C46A C62U A69C	≤ 0.5
G18C C24G U35C G50C C55G G67C	≤ 0.5
G17C G48A	0.685
U19A U28A C31G A43G A45G	≤ 0.5
U19C G50A C55A	≤ 0.5
G18C C62A C66A	≤ 0.5
G18C A21U U26C G51C	0.739
U19C A36U C62G	0.529
U19A G48A G68C	0.626
G18U U26A C66A A70U	0.536
U19A C27A C46A	0.506
U19C A65G	1
G18C C24U C66U	≤ 0.5
U19C C46U A69C	0.724
